T cell HTS: T cell immune modulation candidate; 2C CD8+ T cell-vesicle binding, flow cytometry; stronger effect = lower value; response (vesicle binding), % at 7 µM; 0.068% of 330,000 active; AID 2052;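 active means response, share of CD8 T cells binding vesicles, and their 90th percentile fluorescence all below set limits, cut at about 80% in these data, passing the limit was not always enough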;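 further: values below 100% mean blocked vesicle binding to the CD8+ T cells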
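incubation = binding step 1.5 h, 37 °C, antibody labelling 20 min, ice | test system = 2C mouse CD8+ T cells | read-out basis = percent CD8+ FL2 mean versus row control | controls = Peptide-free naked vesicles (low) and QL9 vesicles with 0.7% DMSO vehicle (high) | detection = flow cytometry of vesicle-bound cells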
LANA-H2A inh: blocks KSHV LANA binding to histone H2A/H2B. cell-free LANA-H2A/H2B peptide, fluorescence polarization. inhibition, % (test concentration not listed). 0.6% of 320,000 active. AID 2629; in the data active means inhibition mostly above about 10%, no sharp cut-off; inactive means mostly below about 6.7%
Pemphigus Ab inh: inhibitors of pemphigus antibody binding to human desmoglein-3; binding (percent of control), % at 10 µM; 0.48% of 310,000 active; P32926; DSG3-coupled beads, scFv-anti-DSG3-GFP binding, flow cytometry; stronger effect = lower value;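 active means binding more than 3 SD below its plate's average and above zero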;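 further: hits lower antibody fragment binding to DSG3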
Target sequence (P32926 whole entry, looked up, the tested form may be a part): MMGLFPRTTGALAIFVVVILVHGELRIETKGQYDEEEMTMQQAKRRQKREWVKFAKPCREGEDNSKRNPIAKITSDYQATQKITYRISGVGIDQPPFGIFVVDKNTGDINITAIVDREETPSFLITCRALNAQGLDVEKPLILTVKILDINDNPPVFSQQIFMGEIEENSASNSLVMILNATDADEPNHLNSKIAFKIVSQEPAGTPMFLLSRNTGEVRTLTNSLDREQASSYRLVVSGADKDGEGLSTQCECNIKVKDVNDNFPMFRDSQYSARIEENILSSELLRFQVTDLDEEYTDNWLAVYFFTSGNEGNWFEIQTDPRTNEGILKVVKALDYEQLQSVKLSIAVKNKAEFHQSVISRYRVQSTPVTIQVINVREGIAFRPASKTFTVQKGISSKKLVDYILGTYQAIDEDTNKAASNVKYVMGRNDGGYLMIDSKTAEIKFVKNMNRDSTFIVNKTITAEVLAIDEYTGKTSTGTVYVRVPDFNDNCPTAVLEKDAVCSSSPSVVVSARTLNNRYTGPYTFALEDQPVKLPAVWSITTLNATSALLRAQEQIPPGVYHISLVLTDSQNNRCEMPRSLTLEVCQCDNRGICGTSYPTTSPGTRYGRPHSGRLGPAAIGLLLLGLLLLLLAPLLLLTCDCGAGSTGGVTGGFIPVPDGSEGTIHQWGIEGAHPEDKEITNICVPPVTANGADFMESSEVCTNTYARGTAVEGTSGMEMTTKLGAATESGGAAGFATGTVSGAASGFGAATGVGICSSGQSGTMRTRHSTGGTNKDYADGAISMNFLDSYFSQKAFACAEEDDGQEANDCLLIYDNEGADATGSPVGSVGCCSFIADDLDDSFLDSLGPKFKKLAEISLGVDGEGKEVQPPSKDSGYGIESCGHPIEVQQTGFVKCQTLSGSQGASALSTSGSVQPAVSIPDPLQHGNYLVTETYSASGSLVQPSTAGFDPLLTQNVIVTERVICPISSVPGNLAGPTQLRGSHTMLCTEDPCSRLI
HDAC3 inhib: blocks human histone deacetylase 3 | recombinant HDAC3, fluorogenic peptide/trypsin coupled, fluorescence | inhibition, % at 8.3 µM | 0.15% of 320,000 active; in the data active means inhibition above about 26%, passing the limit was not always enough
Arr AP2 block: human beta-arrestin and AP2 interaction inhibition; FITC-arrestin peptide / GST-AP2 beads, flow cytometry; AP2 beta2 appendage carries R879A mutation; inhibition, % at 10 µM; 0.31% of 340,000 active; AID 504490;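 active means inhibition above a set limit, near 3 SD of compounds lacking own fluorescence, cut at about 54% in these data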;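 further: plate controls were DMSO wells for no effect and 5 µM unlabelled arrestin peptide for full effect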
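System: GST-AP2 R879A glutathione beads; medium: PBS, Tween 20 0.05%, BSA 0.1%; reagent: fluorescein-tagged arrestin peptide at 50 nM final; schedule: pre-incubation 12 min, peptide binding 1 h, room temperature; detection: flow cytometry, FL1 (488/535 nm); read-out: inhibition as reduced fluorescein signal on beads, percent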
Active calls of the source: *; i = inactive; · = no result given; + = active, no number; ! = a repeat was not active. Sampled rows, rich in hits. Any-hit rate of the full collection: about 1.5%.

SMILES	T cell HTS	LANA-H2A inh	Pemphigus Ab inh	HDAC3 inhib	Arr AP2 block
CN/C(=C/[N+](=O)[O-])NCCSCc1ccc(CN(C)C)o1	762	16*!	110	2	5
NS(=O)(=O)c1ccc2nc(NC(=O)c3ccc4ncsc4c3)sc2c1	227	5	·	8	8
CCOC(=O)c1cc2c(C)nn(-c3ccccc3)c2s1	249	-3	-30*	12	-6
O=C1/C(=C/c2ccco2)SC(=S)N1CC1CCCO1 (stereo not drawn)	173	-2	93	14	5
CCn1cc(C(=O)NCCCOC)c(=O)c2cc(S(=O)(=O)N3CCCC3)ccc21	90	14*	109	10	16
CCCn1nc(NC(=O)CC(C)C)c2cc3cccc(C)c3nc21	355	4	109	1	11
CCc1ccc(C(c2ccc(CC)cc2)C(Cl)Cl)cc1	599	24*	106	-7	0
COc1ccc(-n2c(N)c(C(=O)NCC3CCCO3)c3nc4ccccc4nc32)c(OC)c1 (stereo not drawn)	925	-7	73*	-1	-3
O=C(O)CC(CNS(=O)(=O)c1cccc2nsnc12)c1ccccc1 (stereo not drawn)	596	-5	40*	8	31
CCOc1ccccc1NCc1cc(=O)oc2cc(C)c(O)cc12	240	1	86*	2	15
COc1ccc(C(C)=O)cc1COC(=O)c1cc(C)nc2ccccc12	350	-2	61*	-3	8
Cc1cc(Cl)ccc1N(CC(=O)N=Nc1c(O)[nH]c2ccccc12)S(C)(=O)=O	520	2	101	-2	18
O=C(CCN1C(=O)CSc2ccccc21)Nc1ccc(OC(F)(F)F)cc1	315	+	96	7	10
Cn1[nH]c(-c2ccccc2)c(/C=N/O)c1=O	360	29*	·	-11	-18
COc1ccc2nc(NC(=O)CSc3nc4cccnc4n3C)sc2c1	624	-125	84*	-5	5
Cc1ccc(NC2(C(F)(F)F)N=C(c3ccccc3)NC2=O)nc1 (stereo not drawn)	133	2	96	0	2
COc1ccc(NC(=O)[C@@H]2[C@@H]3C(=O)N(C4CCCCC4)C(=O)[C@@H]3C3c4ccccc4C=CN32)cc1 (stereo partly drawn)	189	17*	·	4	-6
O=C1N[C@@H](Cc2ccccc2)C(=O)N2[C@H]1C[C@]1(Br)c3ccccc3N(S(=O)(=O)c3ccc(F)cc3)[C@H]21	·	-2	96	2	2
CCCN(CC1CC1)C(=S)NC(=O)c1cc(Br)ccc1Cl	·	·	104	·	31
CC(C)C1COC(c2cccn2Cc2ccccc2Cl)=N1 (stereo not drawn)	276	20*	91	-3	6
COc1cc2ccccc2cc1C(=O)Nc1ccc(Br)cn1	187	2	89*	-5	15
CSCC[C@H](NC(=O)N1CCn2c1nc1ccccc12)C(=O)NCc1ccc(C)cc1	434	1	104	3	6
CC1C/C(=N\NC(=O)c2ccc(NS(=O)(=O)c3ccc(Br)cc3)cc2)CC(C)(C)C1 (stereo not drawn)	411	0	101	37*	0
O=C(CN1C(=O)COc2ccccc21)NCc1ccc(C(=O)O)cc1	383	2	102	1	36
O=C(CCc1c[nH]c2ccccc12)N1CCN(c2ccc(O)cc2)CC1	321	2	101	1	-5
SMILES	T cell HTS	LANA-H2A inh	Pemphigus Ab inh	HDAC3 inhib	Arr AP2 block
O=C(C1CCCN(S(=O)(=O)c2cccc3cccnc23)C1)N1CCN(c2ccc(F)cc2)CC1 (stereo not drawn)	89	25*	107	5	13
CCc1ccc(CN(C)C(=O)c2cc(COc3ccc(-n4cncn4)cc3)on2)cc1	253	1	100	4	5
Cc1ccc(C(=O)COC(=O)CNC(=O)c2ccccc2)s1	395	2	102	0	-4
CNC(=O)C1CCC(=O)N1Cc1ccc(C)cc1 (stereo not drawn)	356	-1	108	1	1
Cc1nnc(SCC2=C(C(=O)O)N3C(=O)[C@@H](NC(=O)Cn4cnnn4)[C@H]3SC2)s1	514	77*!	111	9	2
O=C(NCc1ccccc1)C1CCN(S(=O)(=O)c2cccc3cccnc23)CC1	398	·	90*	·	12
CSCCC(NC(=O)c1ccccc1Br)C(=O)NCC1CCCCC1 (stereo not drawn)	356	2	106*	0	20
CCOC(=O)CC1COCCN1C(=O)c1cc(COc2ccc(F)cc2Cl)on1 (stereo not drawn)	349	-1	111	0	-11
CCOc1ccc(N2C(=O)C3ON(c4ccccc4)C(c4ccco4)C3C2=O)cc1 (stereo not drawn)	247	11*	102	-1	6
COc1ccc(-c2c(C)nn3c(C)cc(C)nc23)cc1	182	0	107	3	6
COc1cc2cc(CCOC(=O)c3ccco3)oc(=O)c2cc1OC	198	-4	103	4	0
CCN(CC)C(=O)Cn1cc(C(=O)C(=O)N2CCN(c3ccccc3)CC2)c2ccccc21	273	0	100	-5	-12
CC(C)NC(=O)CSc1ccccc1C(=O)N1CCN(S(=O)(=O)/C=C/c2ccccc2)CC1	364	17*	106	-2	2
ClCCn1cnc2c(SCc3ccccc3)ncnc21	·	·	92	·	-5
CCOc1ccc(S(=O)(=O)N2CCOCC2)cc1NC(=O)CN1C(=O)NC2(CCCCC2)C1=O	158	24*	97	-2	10
Cc1nc2ccccc2cc1C(=O)N/N=C/c1cccs1	0.0*	2	87	6	10
Cn1nc(-c2ccc(Cl)cc2)c2cc(C(=O)N3CCN(c4ccccc4)CC3)sc21	267	1	105	-5	-11
CCOC(=O)[C@H]1[C@H]2COc3ccc(Cl)cc3[C@@H]2N2C(=O)c3cc(Br)ccc3NC(=O)[C@@]12C	·	17*	101	3	-2
COc1ccc(CNC[C@H]2O[C@@H](n3cnc4c(N)ncnc43)[C@H](O)[C@@H]2O)cc1OC	333	·	110	7	11
COc1ccc(C(C)=NNS(=O)(=O)c2ccc(C)cc2)cc1OC	·	·	106	·	·
COC(=O)c1cc(O)c(O)c(O)c1	591	8	107	7	-2
O=S(=O)(c1ccc(=S)[nH]c1)N1CCCCCC1	358	38*	94	3	-3
COc1ccc(C2=NS(=O)(=O)N(C)C(C(=O)NC3CCCCC3)=C2)cc1	374	0	-19*	-3	4
COc1ccccc1CNC(=O)CSc1nc2nc(C)cc(C)n2n1	481	50*	102	-2	5
NC(=O)COc1ccc(C2c3c(oc4ccccc4c3=O)C(=O)N2CC2CCCO2)cc1 (stereo not drawn)	517	197*	96	-1	-3
CC1=CC(=O)c2ccccc2C1=O	182	-8	110	-7	-1
O=C(Cn1ncc2c(=O)oc3ccccc3c21)NC1CC1	303	5	94	-2	6
CC1=Nc2ccccc2N=C(NC(=O)CN2CCN(c3ccccc3)CC2)C1c1ccccc1 (stereo not drawn)	838	-3	100	5	8
CNc1nc(-c2ccccc2)[n+](-c2ccc(C)cc2)s1	590	1	1.4*	42*	22

High-throughput results as filed in PubChem.
